Reference: ChEMBL document CHEMBL1140247, “The identification, synthesis, protein crystal structure and in vitro biochemical evaluation of a new 3,4-diarylpyrazole class of Hsp90 inhibitors” (Bioorg Med Chem Lett, 2005)
Several values for one entry are separate records, joined by “and”; a condition that tells them apart may be missing. Equal entries are not always repeated.

Tests used:
Type in all cases: functional
[1] = biological target: ATP-dependent molecular chaperone HSP82 (Saccharomyces cerevisiae S288c, UniProt P02829); test: Inhibition of yeast Hsp90 ATPase activity
ATP-dependent molecular chaperone HSP82, sequence (P02829 whole entry): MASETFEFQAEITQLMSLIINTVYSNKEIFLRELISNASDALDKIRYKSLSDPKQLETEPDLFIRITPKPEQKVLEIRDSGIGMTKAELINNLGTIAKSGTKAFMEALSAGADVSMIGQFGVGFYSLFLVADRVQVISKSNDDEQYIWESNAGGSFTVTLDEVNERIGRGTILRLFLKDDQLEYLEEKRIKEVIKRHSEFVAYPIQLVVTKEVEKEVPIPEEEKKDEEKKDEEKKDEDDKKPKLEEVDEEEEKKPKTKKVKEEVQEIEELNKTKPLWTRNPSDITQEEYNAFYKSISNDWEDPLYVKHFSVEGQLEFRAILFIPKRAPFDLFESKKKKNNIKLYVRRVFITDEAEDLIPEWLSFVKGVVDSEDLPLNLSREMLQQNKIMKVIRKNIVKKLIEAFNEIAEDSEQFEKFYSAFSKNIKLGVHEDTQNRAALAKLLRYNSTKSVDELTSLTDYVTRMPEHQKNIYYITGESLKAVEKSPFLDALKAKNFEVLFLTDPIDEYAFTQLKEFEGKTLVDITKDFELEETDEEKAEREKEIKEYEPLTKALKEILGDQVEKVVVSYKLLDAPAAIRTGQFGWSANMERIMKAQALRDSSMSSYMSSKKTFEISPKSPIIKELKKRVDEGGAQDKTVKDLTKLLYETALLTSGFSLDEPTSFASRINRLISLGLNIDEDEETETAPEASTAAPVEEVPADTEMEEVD
Procedure, shortened: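 Yeast Hsp90 ATPase activity assay. Original conditions were 1 mM ATP substrate, incubated 3 h at 37 °C. Later optimised conditions used lower ATP and enzyme concentrations, with overnight incubation at 37 °C. IC50 values derived.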

HCT-116 = test: Inhibition of HCT116 human colon cancer cell proliferation
Procedure, shortened: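 HCT116 colon cancer cells; growth inhibition measured by sulforhodamine B (SRB) assay; GI50 derived.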

[2] = biological target: ATP-dependent molecular chaperone HSP82 (Saccharomyces cerevisiae S288c) (UniProt P02829); test: Inhibition of yeast Hsp90 ATPase activity at 40 uM
ATP-dependent molecular chaperone HSP82 (Saccharomyces cerevisiae S288c), sequence (P02829 whole entry, looked up): as the sequence (P02829 whole entry) above

SMILES | IC50 [1] | GI50 (HCT-116) [µM] | inhibition [2] [%]
CCc1cc(-c2n[nH]c(C)c2-c2ccc3c(c2)OCCO3)c(O)cc1O | 8.9 µM and 7.1 µM | – | –
COc1ccc(-c2[nH]nc(C)c2-c2ccc3c(c2)OCCCO3)c(O)c1 | – | – | 25
C=CCNC1=C2CC(C)C[C@H](OC)C(O)C(C)/C=C(\C)[C@H](OC(N)=O)[C@@H](OC)/C=C\C=C(/C)C(=O)NC(=CC1=O)C2=O (single isomer, unassigned) [TANESPIMYCIN] | – | 0.021 | 80
CCCc1cc(-c2[nH]nc(C)c2-c2ccc3c(c2)OCCO3)c(O)cc1O | 46.1 µM | – | 25
Cc1[nH]nc(-c2cc(Cl)c(O)cc2O)c1-c1ccc2c(c1)OCCO2 | < 1 µM | 4 | –
CCC(C)c1cc(-c2n[nH]cc2-c2ccc3c(c2)OCO3)c(O)cc1O (stereo not given) | 22.3 µM | – | –
Cc1n[nH]c(-c2ccc(O)cc2O)c1Oc1ccc(F)cc1 | – | – | 0
CCc1cc(-c2[nH]nc(C)c2-c2ccc3c(c2)OCCO3)c(O)cc1O | – | 4.1 | 79
Cc1n[nH]c(-c2ccc(O)c(Cl)c2)c1-c1ccc2c(c1)OCCO2 | > 100 µM | – | –
COc1ccc(-c2cn(C)nc2-c2cc(Cl)c(O)cc2O)cc1OC | > 100 µM | – | –
Cc1n[nH]c(-c2ccc(O)cc2O)c1-c1ccc2c(c1)OCCO2 | – | – | 26
Cc1[nH]nc(-c2cc(Cl)ccc2O)c1-c1ccc2c(c1)OCCO2 | 25.5 µM | – | –
COC1=C2CC(C)C[C@H](OC)C(O)C(C)/C=C(\C)[C@H](OC(N)=O)[C@@H](OC)/C=C\C=C(/C)C(=O)NC(=CC1=O)C2=O (single isomer, unassigned) [GELDANAMYCIN] | – | 0.067 | 90

Further lines, results first:

IC50 [1] | GI50 (HCT-116) [µM] | inhibition [2] [%] | SMILES
12.8 µM | 31 | – | N#CCCCOc1ccccc1-c1cn[nH]c1-c1cc(Cl)c(O)cc1O
– | – | 13 | COc1ccc(-c2c[nH]nc2-c2cc(C(C)C)c(OC)cc2O)cc1
< 1 µM | 3.6 | – | Cc1n[nH]c(-c2cc(Cl)c(O)cc2O)c1-c1ccc(OCCCC#N)cc1
– | – | 64 | CCC(C)c1cc(-c2[nH]ncc2-c2ccc3c(c2)OCO3)c(O)cc1O (stereo not given)
1.6 µM | 23 | – | Oc1cc(O)c(-c2n[nH]cc2-c2ccc3c(c2)OCCO3)cc1Cl
1.65 µM | 6.4 | – | Cc1n[nH]c(-c2cc(Cl)c(O)cc2O)c1-c1ccccc1
– | – | 0 | CCC(C)c1cc(-c2[nH]ncc2-c2ccc3c(c2)OCCO3)c(O)cc1OC (stereo not given)
– | – | 10 | CCC(C)c1cc(-c2[nH]ncc2-c2ccccc2)c(O)cc1OC (stereo not given)
2.4 µM | 30 | – | N#CCCCOc1cccc(-c2cn[nH]c2-c2cc(Cl)c(O)cc2O)c1
– | – | 20 | COc1cc(O)c(-c2[nH]ncc2-c2ccc3c(c2)OCO3)cc1C(C)C
< 1 µM | 6.8 | – | N#CCCCOc1ccc(-c2cn[nH]c2-c2cc(Cl)c(O)cc2O)cc1
1.55 µM | 11 | – | Oc1cc(O)c(-c2n[nH]cc2-c2ccc(-c3ccc(F)cc3)cc2)cc1Cl
– | – | 15 | CC(C)c1cc(-c2[nH]ncc2-c2nc3ccccc3s2)c(O)cc1O
2.4 µM | 13 | – | COc1ccc(-c2c[nH]nc2-c2cc(Cl)c(O)cc2O)cc1OC
